Source: ChEMBL document CHEMBL1149106, “Design, synthesis, and evaluation of aza-peptide epoxides as selective and potent inhibitors of caspases-1, -3, -6, and -8” (J Med Chem, 2004)
Active and inactive are the calls of the source. The rule behind the calls is not given here.

Assays:
Caspase-8 (Homo sapiens) [1] = target: Caspase-8 (Homo sapiens) (UniProt Q14790); test: Second-order inhibition rate of caspase-8 was determined by progress curve method
How it was run: (§1)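 Caspases-3, -6 and -8 were assayed in 50 mM HEPES, 100 mM NaCl, 0.1% (w/v) CHAPS, 10% (w/v) sucrose and 10 mM DTT, pH 7.4. Substrate: Cbz-DEVD-AFC or Cbz-DEVD-AMC.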

[2] = target: Cathepsin B (Homo sapiens) (UniProt P07858); test: Tested for inhibition of cathepsin B by the compound; NI = No Inhibition
Caspase-6 (Homo sapiens) [3] = target: T1, Caspase-6 (Homo sapiens) (UniProt P55212); test: Second-order inhibition rate of caspase-6 was determined by progress curve method; how it was run: as §1
T1 sequence (whole entry): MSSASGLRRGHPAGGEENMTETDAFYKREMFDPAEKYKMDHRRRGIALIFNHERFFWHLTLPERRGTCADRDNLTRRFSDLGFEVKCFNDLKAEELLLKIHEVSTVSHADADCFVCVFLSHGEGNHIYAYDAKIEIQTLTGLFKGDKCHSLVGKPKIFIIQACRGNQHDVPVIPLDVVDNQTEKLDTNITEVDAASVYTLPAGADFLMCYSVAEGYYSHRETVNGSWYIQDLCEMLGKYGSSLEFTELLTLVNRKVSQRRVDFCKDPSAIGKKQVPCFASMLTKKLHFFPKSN

Caspase-3 (Homo sapiens) [4] = target: T2, Caspase-3 (Homo sapiens) (UniProt P42574); test: Second-order inhibition rate of caspase-3 was determined by progress curve method; how it was run: as §1
T2 sequence (whole entry): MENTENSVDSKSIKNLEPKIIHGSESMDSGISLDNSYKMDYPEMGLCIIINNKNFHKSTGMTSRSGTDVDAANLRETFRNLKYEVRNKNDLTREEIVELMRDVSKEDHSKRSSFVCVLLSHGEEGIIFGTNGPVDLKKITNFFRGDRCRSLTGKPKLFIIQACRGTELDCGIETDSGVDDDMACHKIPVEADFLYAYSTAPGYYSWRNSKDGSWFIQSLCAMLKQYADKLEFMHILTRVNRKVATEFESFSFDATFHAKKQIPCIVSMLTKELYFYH

Papain (Carica papaya) [5] = target: T3, Papain (Carica papaya) (UniProt P00784); test: Tested for inhibition of papain by the compound; NI = No Inhibition
T3 sequence (whole entry): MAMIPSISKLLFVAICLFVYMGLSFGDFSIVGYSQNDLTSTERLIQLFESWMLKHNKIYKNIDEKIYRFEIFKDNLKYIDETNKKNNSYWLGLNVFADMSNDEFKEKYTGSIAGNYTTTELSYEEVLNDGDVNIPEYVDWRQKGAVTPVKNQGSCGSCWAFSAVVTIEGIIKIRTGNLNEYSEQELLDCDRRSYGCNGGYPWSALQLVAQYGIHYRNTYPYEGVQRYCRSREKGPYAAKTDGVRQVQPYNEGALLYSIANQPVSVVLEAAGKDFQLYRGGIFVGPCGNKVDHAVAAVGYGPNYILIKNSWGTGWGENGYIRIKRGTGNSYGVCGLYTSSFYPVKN

[6] = Tested for inhibition of chymotrypsinogen by the compound; NI = No Inhibition
Cathepsin B [7] = test: Tested for inhibition of cathepsin B by the compound; NI = No Inhibition
Caspase-1 (Homo sapiens) = target: T4, Caspase-1 (Homo sapiens) (UniProt P29466); test: Second-order inhibition rate of caspase-1 was determined by progress curve method
T4 sequence (whole entry): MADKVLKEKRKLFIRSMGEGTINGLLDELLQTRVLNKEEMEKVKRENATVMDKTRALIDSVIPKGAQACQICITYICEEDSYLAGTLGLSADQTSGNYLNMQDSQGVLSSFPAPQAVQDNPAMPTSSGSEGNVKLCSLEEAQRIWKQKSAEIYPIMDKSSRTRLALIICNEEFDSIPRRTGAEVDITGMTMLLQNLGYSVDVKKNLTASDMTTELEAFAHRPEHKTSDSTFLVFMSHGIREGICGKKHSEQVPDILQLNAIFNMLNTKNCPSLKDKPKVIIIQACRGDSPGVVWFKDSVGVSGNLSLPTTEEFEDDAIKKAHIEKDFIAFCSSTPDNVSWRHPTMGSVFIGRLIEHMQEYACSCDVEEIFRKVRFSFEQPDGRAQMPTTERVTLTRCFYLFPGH
How it was run: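 Caspase-1 assay buffer: 100 mM HEPES, 0.5 mM EDTA, 20% (v/v) glycerol, 5 mM DTT, pH 7.5. Substrate: Ac-YVAD-AMC.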

[8] = target: Human immunodeficiency virus type 1 protease (Human immunodeficiency virus 1) (UniProt Q72874); test: Tested for inhibition of HIV-1 protease by the compound; NI = No Inhibition
[9] = target: Plasmepsin II (Plasmodium falciparum) (UniProt P46925); test: Inhibition of plasmepsin-2 from Plasmodium falciparum; NI = No Inhibition
[10] = target: Cathepsin D (Homo sapiens) (UniProt P07339); test: Tested for inhibition of human cathepsin D by the compound; NI = No Inhibition
Pepsin A (Sus scrofa) = Pepsin A (Sus scrofa) (UniProt P00791); test: Tested for inhibition of porcine pepsin by the compound; NI = No Inhibition
[11] = target: Granzyme B (Homo sapiens) (UniProt P10144); test: Tested for inhibition of granzyme B by the compound; NI = No Inhibition
[12] = target: Granzyme B (Homo sapiens) (UniProt P10144); test: Tested for inhibition of granzyme B by the compound
[13] = Tested for inhibition of chymotrypsinogen by the compound; ND = Not determined
[14] = target: Cathepsin B (Homo sapiens) (UniProt P07858); test: Tested for inhibition of cathepsin B by the compound
Papain (Carica papaya) [15] = target: T3, Papain (Carica papaya); test: Tested for inhibition of papain by the compound
Cathepsin B [16] = test: Tested for inhibition of cathepsin B by the compound
Caspase-3 (Homo sapiens) [17] = target: T2, Caspase-3 (Homo sapiens); test: Second-order inhibition rate of caspase-3 was determined by progress curve method; No inhibition; how it was run: as §1
Caspase-6 (Homo sapiens) [18] = target: T1, Caspase-6 (Homo sapiens); test: Second-order inhibition rate of caspase-6 was determined by progress curve method; No inhibition; how it was run: as §1
Caspase-8 (Homo sapiens) [19] = target: Caspase-8 (Homo sapiens) (UniProt Q14790); test: Second-order inhibition rate of caspase-8 was determined by progress curve method; No inhibition; how it was run: as §1
[20] = target: Human immunodeficiency virus type 1 protease (Human immunodeficiency virus 1) (UniProt Q72874); test: Tested for inhibition of HIV-1 protease; NI = No Inhibition

Cathepsin D (Homo sapiens), sequence (P07339 65-162 limits assumed): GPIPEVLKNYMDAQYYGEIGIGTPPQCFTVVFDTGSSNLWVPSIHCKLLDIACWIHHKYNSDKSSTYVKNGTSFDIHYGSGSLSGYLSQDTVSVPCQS
Cathepsin D (Homo sapiens), sequence (P07339 169-412 limits assumed): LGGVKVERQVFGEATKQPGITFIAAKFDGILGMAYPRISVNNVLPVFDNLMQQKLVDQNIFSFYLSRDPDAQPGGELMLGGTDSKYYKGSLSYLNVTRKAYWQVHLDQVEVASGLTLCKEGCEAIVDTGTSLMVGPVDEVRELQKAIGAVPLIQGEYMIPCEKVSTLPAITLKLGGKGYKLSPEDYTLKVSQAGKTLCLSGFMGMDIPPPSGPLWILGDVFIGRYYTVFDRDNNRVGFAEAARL
Granzyme B (Homo sapiens), sequence (P10144 whole entry): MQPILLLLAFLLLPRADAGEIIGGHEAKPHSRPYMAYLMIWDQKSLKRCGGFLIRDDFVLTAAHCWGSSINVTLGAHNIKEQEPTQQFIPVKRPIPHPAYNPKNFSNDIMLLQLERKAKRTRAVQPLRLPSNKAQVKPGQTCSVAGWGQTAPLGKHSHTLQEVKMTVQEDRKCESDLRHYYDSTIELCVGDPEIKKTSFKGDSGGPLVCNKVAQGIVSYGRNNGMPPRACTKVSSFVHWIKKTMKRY
Pepsin A (Sus scrofa), sequence (P00791 60-385 limits assumed): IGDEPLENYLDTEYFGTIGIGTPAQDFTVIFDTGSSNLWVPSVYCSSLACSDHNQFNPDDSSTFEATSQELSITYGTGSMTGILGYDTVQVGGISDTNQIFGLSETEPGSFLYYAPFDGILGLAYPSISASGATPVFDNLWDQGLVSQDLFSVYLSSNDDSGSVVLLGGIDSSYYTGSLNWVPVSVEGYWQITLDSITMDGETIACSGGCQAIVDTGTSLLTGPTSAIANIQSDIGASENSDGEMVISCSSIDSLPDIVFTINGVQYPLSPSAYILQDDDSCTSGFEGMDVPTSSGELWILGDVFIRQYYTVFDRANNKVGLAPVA
Plasmepsin II (Plasmodium falciparum), sequence (P46925 125-453 limits assumed): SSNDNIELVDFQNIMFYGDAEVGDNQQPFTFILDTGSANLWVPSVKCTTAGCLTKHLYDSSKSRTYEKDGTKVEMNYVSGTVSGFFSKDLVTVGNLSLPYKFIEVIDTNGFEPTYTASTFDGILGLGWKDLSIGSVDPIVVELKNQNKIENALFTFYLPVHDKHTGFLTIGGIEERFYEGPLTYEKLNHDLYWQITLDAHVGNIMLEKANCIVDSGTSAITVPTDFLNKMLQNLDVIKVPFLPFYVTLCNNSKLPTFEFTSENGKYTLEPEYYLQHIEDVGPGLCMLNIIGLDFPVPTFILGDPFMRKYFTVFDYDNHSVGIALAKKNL
Caspase-8 (Homo sapiens), sequence (Q14790 217-374 limits assumed): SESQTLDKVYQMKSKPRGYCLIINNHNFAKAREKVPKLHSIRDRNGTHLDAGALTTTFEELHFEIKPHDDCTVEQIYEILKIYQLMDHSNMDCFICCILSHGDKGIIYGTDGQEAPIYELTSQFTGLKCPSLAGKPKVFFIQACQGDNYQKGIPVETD
Caspase-8 (Homo sapiens), sequence (Q14790 385-479 limits assumed): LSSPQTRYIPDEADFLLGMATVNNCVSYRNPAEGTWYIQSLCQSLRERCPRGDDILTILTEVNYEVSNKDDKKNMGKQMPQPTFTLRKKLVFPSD

k2 (Caspase-8 (Homo sapiens) [1]) [M⁻¹ s⁻¹]	k obs / 1 [2]	k2 (Caspase-6 (Homo sapiens) [3]) [M⁻¹ s⁻¹]	k2 (Caspase-3 (Homo sapiens) [4]) [M⁻¹ s⁻¹]	k obs / 1 (Papain (Carica papaya) [5])	k obs / 1 [6]	k obs / 1 (Cathepsin B [7])	k2 (Caspase-1 (Homo sapiens)) [M⁻¹ s⁻¹]	k obs / 1 [8]	k obs / 1 [9]	k obs / 1 [10]	k obs / 1 (Pepsin A (Sus scrofa))	k obs / 1 [12] [M⁻¹ s⁻¹]	other results	Compound
34700	inactive	4390	3250	inactive	15 M⁻¹ s⁻¹	inactive	19600	–	–	–	–	–	–	CCOC(=O)[C@@H]1O[C@H]1C(=O)N(CC(=O)O)NC(=O)[C@@H](NC(=O)C(CCC(=O)O)NC(=O)[C@H](CC(C)C)NC(=O)OCc1ccccc1)[C@@H](C)O (stereo partly specified)
61200	inactive	8620	3210	inactive	36 M⁻¹ s⁻¹	inactive	25700	inactive	inactive	inactive	inactive	–	k obs / 1 [11]: inactive	CCOC(=O)[C@H]1O[C@@H]1C(=O)N(CC(=O)O)NC(=O)[C@@H](NC(=O)C(CCC(=O)O)NC(=O)[C@H](CC(C)C)NC(=O)OCc1ccccc1)[C@@H](C)O (stereo partly specified)
–	inactive	–	–	inactive	inactive	inactive	300	–	–	–	–	–	–	CC(C)[C@H](NC(=O)CCc1ccccc1)C(=O)N[C@@H](C)C(=O)NN(CC(=O)O)C(=O)[C@H]1O[C@@H]1CCc1ccccc1
95500	inactive	5440	1.07e+06	inactive	46 M⁻¹ s⁻¹	inactive	11800	–	–	–	–	< 0.1	–	CCOC(=O)[C@H]1O[C@@H]1C(=O)N(CC(=O)O)NC(=O)[C@@H](NC(=O)[C@H](CCC(=O)O)NC(=O)[C@H](CC(=O)O)NC(=O)OCc1ccccc1)C(C)C
785	inactive	475	464000	inactive	inactive	inactive	4320	inactive	inactive	inactive	inactive	< 0.1	–	CCOC(=O)[C@@H]1O[C@H]1C(=O)N(CC(=O)O)NC(=O)[C@@H](NC(=O)C(CCC(=O)O)NC(=O)[C@H](CC(=O)O)NC(=O)OCc1ccccc1)C(C)C (stereo partly specified)
195000	–	4180	50500	–	–	–	58500	inactive	inactive	inactive	inactive	–	k obs / 1 [13]: 86 M⁻¹ s⁻¹	CCOC(=O)[C@H]1O[C@@H]1C(=O)N(CC(=O)O)NC(=O)[C@@H](NC(=O)[C@H](CCC(=O)O)NC(=O)OCc1ccccc1)C(C)C
52800	inactive	45800	4080	–	–	inactive	12400	inactive	inactive	inactive	inactive	0.65	–	CCOC(=O)[C@H]1O[C@@H]1C(=O)N(CC(=O)O)NC(=O)[C@@H](NC(=O)[C@H](CCC(=O)O)NC(=O)[C@@H](NC(=O)OCc1ccccc1)[C@@H](C)CC)[C@@H](C)O
1560	–	165	1470	–	–	–	52100	inactive	inactive	inactive	inactive	< 0.3	k obs / 1 [14]: < 10 M⁻¹ s⁻¹	CC(C)[C@H](NC(=O)CCc1ccccc1)C(=O)N[C@@H](C)C(=O)NN(CC(=O)O)C(=O)[C@H]1O[C@@H]1C(=O)OCc1ccccc1 (stereo in doubt; 23d(S,S))
–	–	–	680	–	21 M⁻¹ s⁻¹	–	18100	–	–	–	–	–	k obs / 1 (Papain (Carica papaya) [15]): < 10 M⁻¹ s⁻¹; k obs / 1 (Cathepsin B [16]): No inhibition; k obs / 1 [14]: < 10 M⁻¹ s⁻¹	CC(C)[C@H](NC(=O)CCc1ccccc1)C(=O)N[C@@H](C)C(=O)NN(CC(=O)O)C(=O)[C@H]1O[C@@H]1C(=O)OCc1ccccc1 (stereo in doubt)
–	–	–	–	–	–	–	400	–	–	–	–	–	k2 (Caspase-3 (Homo sapiens) [17]): inactive; k2 (Caspase-6 (Homo sapiens) [18]): inactive; k2 (Caspase-8 (Homo sapiens) [19]): inactive	CC(C)[C@H](NC(=O)CCc1ccccc1)C(=O)N[C@@H](C)C(=O)NN(CC(=O)O)C(=O)[C@@H]1O[C@H]1C(=O)NCC(O)c1ccccc1 (stereo partly specified)
1570	–	75	1040	–	–	–	32200	–	inactive	inactive	inactive	–	k obs / 1 [20]: inactive	CCOC(=O)[C@H]1O[C@@H]1C(=O)N(CC(=O)O)NC(=O)[C@H](C)NC(=O)[C@@H](NC(=O)CCc1ccccc1)C(C)C
